Measured values gathered from unrelated publications.
Compare with care: the assays were run in different laboratories.
FGFR3: Fibroblast growth factor receptor 3 (FGFR3, Homo sapiens, UniProt P22607)

Nc1ncc(-c2nc(N3CCOCC3)nc(N3CCOCC3)n2)c(C(F)F)n1  remaining binding (FGFR3; cell-free assay; competition with immobilised ligand; 10 µM): 88%
C#Cc1n[nH]c2c(-c3cn(C(C)c4ccccn4)c(=O)[nH]c3=O)cc(F)cc12 (stereo not drawn)  inhibition (FGFR3; enzyme activity; inhibitor; 1 µM): 9.3%
Cn1cc(-c2cc(F)cc(N3CCn4c(cc5c4CCCC5)C3=O)c2CO)cc(Nc2ccc(N3CCN(C4COC4)CC3)cn2)c1=O  inhibition (FGFR3; enzyme activity; inhibitor; 0.1 µM): 19%
Cc1nn(C)cc1-c1nc2c(N3CCN(Cc4ccc(Cl)cc4)CC3)c(Cl)cnc2[nH]1  remaining binding (Fibroblast growth factor receptor 3 (FGFR3, Homo sapiens, UniProt P22607, G697C); binding; competition with immobilised ligand; 1 µM): 69%
COc1cc(Nc2ncc(F)c(Nc3ccc4c(n3)NC(=O)C(C)(C)O4)n2)cc(OC)c1OC  inhibition (FGFR3; binding; competition with immobilised ligand; 10 µM): 99%
O=c1[nH]c2ccccc2n1C1CCN(Cc2ccc(-c3[nH]c4cc5ncnc5cc4nc3-c3ccccc3)cc2)CC1  remaining signal (FGFR3; cell-free assay; 0.5 µM): 101%
COc1ncccc1-c1cnn2ccc(N3CCN(C(=O)OC(C)C)CC3)nc12  remaining binding (FGFR3; binding; competition with immobilised ligand; 1 µM): 86%
CC(C)(C)c1cc(C=C(C#N)C#N)cc(Br)c1O  remaining activity (FGFR3; enzyme activity; inhibitor; 0.5 µM): 92.8%
Cn1cncc1[C@@](O)(COc1ccc(C#N)cc1-c1ccc(OC(F)(F)F)cc1)c1ccc(C#N)cc1  remaining binding (FGFR3; cell-free assay; competition with immobilised ligand; 1 µM): 100%
